# Experimental data gathered from unrelated publications.
# Each line is one published result; the experiments were not run side by side.
# Effect on: cell growth or viability
Compound,cell line,test,conditions,IC50 [nM]
CNC(=O)c1ncn2c(NCc3c(F)ccc4c3CCO4)ncc(-c3ccccc3)c12,KARPAS-422,,7 days,52
C=C(Cl)C(=O)Nc1cc(Nc2nc(N3CCCC3)c3sccc3n2)c(OC)cc1N(C)CCN(C)C,NCI-H1975,MTT,,126
O=c1cc(CCl)c2c(O)cc(O)cc2o1,HEK293,MTT,36 h,> 20000
Cn1nnc2c(C(N)=O)ncn2c1=O,T98G,resazurin,7 days,660000
CC[C@@H](C)[C@H](N)C(=O)N1Cc2ccccc2C1,SET-2,ATP luminescence,,90
C=C(Cl)C(=O)Nc1cc(Nc2nc(N3CCOCC3)c3sccc3n2)c(OC)cc1N(C)CCN(C)C,NCI-H1975,MTT,,120
Cc1cc(C)c2cc(CNCCCNc3nc4ccccc4[nH]3)[nH]c2c1,HEK293,,,> 10000
O=C1NCCc2[nH]c(-c3ccncc3)cc21,SK-MEL-28,,,9600
COc1ccc(F)cc1C(=O)NCc1ccc(-c2nn([C@@H](C)C(F)(F)F)c(N)c2C(N)=O)cc1,TMD8,ATP luminescence,72 h,6.4
C=C(Cl)C(=O)Nc1cc(Nc2nc(N3CCc4sccc4C3)c3sccc3n2)c(OC)cc1N(C)CCN(C)C,NCI-H1975,MTT,,87
CCCCN(CCCC)C(=O)c1ncn2c(=O)n(C)nnc12,T98G,resazurin,7 days,140000
CC(=O)O[C@H](C)C(=O)CCCCCCC(=O)Nc1ccccc1,HEK293,XTT,,36300
CCC(=O)Nc1cc(Nc2nc(Nc3cnn(C)c3)c3sccc3n2)c(OC)cc1N(C)CCN(C)C,NCI-H1975,MTT,,> 50000
Cc1[nH]c(C)c(-c2ccc(CCc3ccc(F)cc3F)cc2)c(=O)c1Br,HEK293,,,> 10000
C=CC(=O)Nc1cccc(Nc2nc(Nc3ccc(OCCOC)cc3)ncc2F)c1,NCI-H1975,,,1270
Cc1c(O)ccc2ccc(=O)oc12,HEK293,MTT,36 h,> 20000
C=C(Cl)C(=O)Nc1cc(Nc2nc(Nc3cnn(C)c3)c3sccc3n2)c(OC)cc1N(C)CCN(C)C,NCI-H1975,MTT,,23
CCN(CC)C(=O)c1ncn2c(=O)n(C)nnc12,T98G,resazurin,7 days,160000
Cc1[nH]c(C)c(-c2ccc(OCc3ccc(F)cc3)cc2)c(=O)c1Cl,HEK293,,,> 10000
COc1cc2c(Nc3ccc(Cl)c(Cl)c3F)ncnc2cc1OC[C@@H]1C[C@@H]2CN(C)C[C@@H]2C1,GBM6,ATP luminescence,"18 days, 3D culture",102
COc1c(C)[nH]c(C)c(-c2ccc(Oc3cccc(C(F)(F)F)c3)cc2)c1=O,HEK293,,,> 10000
CCC(=O)Nc1cc(Nc2nc(N3CCc4sccc4C3)c3cccnc3n2)c(OC)cc1N1CCC(N(C)C)CC1,NCI-H1975,MTT,,810
C/C=C/COc1ccc(-c2c(C)[nH]c(C)c(Cl)c2=O)cc1,HEK293,,,> 10000
C=CC(=O)Nc1cc(Nc2nc(N3CCc4sccc4C3)c3cccnc3n2)c(OC)cc1N1CCN(C(C)=O)CC1,NCI-H1975,MTT,,694
COc1cccc(Oc2ccccc2NC(=O)CNC(=O)c2c(C)cc(C)cc2C)c1,A673,,,5500
Cc1[nH]c(C)c(-c2ccc(-c3ccccc3C(F)(F)F)nc2)c(=O)c1Br,HEK293,,,> 10000
N[C@@H](CC(=O)N1CCN(C(c2ccc(F)cc2)c2ccc(F)cc2)CC1)C(=O)N1Cc2ccccc2C1,SET-2,ATP luminescence,48 h,368
O=C(Nc1ccc(OC2CCN(Cc3ccccc3)C2)c(Cl)c1)c1cccs1 (stereo not shown),HEK293,,,> 10000
COc1ccc2oc(=O)cc(CSC(C)=O)c2c1,HEK293,MTT,36 h,> 20000
COc1cc(Nc2nccc(-c3cnn4nc(OC)ccc34)n2)cc(C(F)(F)F)c1,MKN-1,ATP luminescence,,580
CC(=O)Oc1ccc2ccc(=O)oc2c1CBr,HEK293,MTT,36 h,> 20000
COc1cc(N(C)CCN(C)C)c(NC(=O)/C=C/C(C)C)cc1Nc1nc(Nc2cnn(C)c2)c2sccc2n1,NCI-H1975,MTT,,297
O=c1ccc2ccc(O)c(CO)c2o1,HEK293,MTT,36 h,> 20000
C=CC(=O)N1CCC[C@@H](n2nc(-c3ccc(Oc4ccccc4)cc3)c3c(N)ncnc32)C1,CNE2Z,,,> 10000
C=CC(=O)Nc1cccc(N2C(=O)OC(C)c3cnc(Nc4ccc(N5CCN(C)CC5)cc4OC)nc32)c1 (stereo not shown),TMD8,CCK-8,72 h,28
CCSC(=O)c1ncn2c(=O)n(C)nnc12,T98G,resazurin,7 days,327000
CCCCCCCCc1c(C)[nH]c(C)c(Cl)c1=O,HEK293,,,> 10000
